Measured values taken from ChEMBL document CHEMBL1811770, “Synthesis and structural investigation of some pyrimido[5,4-c]quinolin-4(3H)-one derivatives with a long-chain arylpiperazine moiety as potent 5-HT(1A/2A) and 5-HT(7) receptor ligands” (Eur J Med Chem, 2011).

How the values were obtained:
[1] = molecular target: T1, 5-hydroxytryptamine receptor 1A (Rattus norvegicus) (UniProt P19327); assay: Displacement of [3H]8-OH-DPAT from 5HT1A receptor in rat hippocampal membrane at 10^-6 M by radioligand binding assay; assay type: cell membranes; settings: Hippocampus
T1 sequence (whole entry): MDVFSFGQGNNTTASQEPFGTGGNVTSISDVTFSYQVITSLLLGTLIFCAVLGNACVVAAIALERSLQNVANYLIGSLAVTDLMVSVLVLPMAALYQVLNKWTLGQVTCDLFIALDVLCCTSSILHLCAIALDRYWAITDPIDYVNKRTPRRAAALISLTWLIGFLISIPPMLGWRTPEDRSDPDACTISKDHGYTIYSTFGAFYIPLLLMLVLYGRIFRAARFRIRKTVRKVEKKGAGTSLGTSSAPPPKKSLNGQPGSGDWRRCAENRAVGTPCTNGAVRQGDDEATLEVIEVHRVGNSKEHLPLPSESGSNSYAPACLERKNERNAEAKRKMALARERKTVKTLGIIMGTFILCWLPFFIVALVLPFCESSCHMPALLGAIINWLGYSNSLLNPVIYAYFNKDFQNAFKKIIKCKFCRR
How it was run: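 Single-point screen at 1 µM on rat hippocampal membranes, reported as % inhibition of [3H]-8-OH-DPAT (170 Ci/mmol) binding. Non-specific binding was defined with 10 µM 5-HT. Compounds inhibiting at least 85% went on to full competition.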

[2] = molecular target: 5-hydroxytryptamine receptor 2A (Rattus norvegicus) (UniProt P14842); assay: Displacement of [3H]ketanserin from 5HT2A receptor in rat cortex membrane at 10^-6 M by radioligand binding assay; assay type: cell membranes
Sequence of 5-hydroxytryptamine receptor 2A (Rattus norvegicus) (P14842 whole entry): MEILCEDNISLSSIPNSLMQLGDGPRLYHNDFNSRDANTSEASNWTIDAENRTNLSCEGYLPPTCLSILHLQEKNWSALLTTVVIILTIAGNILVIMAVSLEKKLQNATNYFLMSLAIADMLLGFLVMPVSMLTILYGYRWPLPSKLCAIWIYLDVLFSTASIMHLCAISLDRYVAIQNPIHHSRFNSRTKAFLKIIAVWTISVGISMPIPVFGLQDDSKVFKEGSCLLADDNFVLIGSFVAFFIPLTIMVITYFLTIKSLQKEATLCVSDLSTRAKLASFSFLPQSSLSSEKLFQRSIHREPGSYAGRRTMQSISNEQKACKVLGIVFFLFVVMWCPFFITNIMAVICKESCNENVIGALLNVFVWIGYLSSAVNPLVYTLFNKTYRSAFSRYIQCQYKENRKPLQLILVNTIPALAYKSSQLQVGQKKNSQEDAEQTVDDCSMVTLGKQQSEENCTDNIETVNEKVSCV
How it was run: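 Single-point screen at 1 µM, reported as % inhibition of [3H]-ketanserin (88.0 Ci/mmol) binding. Non-specific binding was defined with 1 µM methysergide. Compounds inhibiting at least 85% went on to full competition.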

[3] = molecular target: 5-hydroxytryptamine receptor 7 (Homo sapiens, UniProt P34969); assay: Displacement of [3H]-5-CT from human 5-HT7b receptor expressed in HEK293 cells by radioligand binding assay; assay type: cell-based
Sequence of 5-hydroxytryptamine receptor 7 (P34969 whole entry): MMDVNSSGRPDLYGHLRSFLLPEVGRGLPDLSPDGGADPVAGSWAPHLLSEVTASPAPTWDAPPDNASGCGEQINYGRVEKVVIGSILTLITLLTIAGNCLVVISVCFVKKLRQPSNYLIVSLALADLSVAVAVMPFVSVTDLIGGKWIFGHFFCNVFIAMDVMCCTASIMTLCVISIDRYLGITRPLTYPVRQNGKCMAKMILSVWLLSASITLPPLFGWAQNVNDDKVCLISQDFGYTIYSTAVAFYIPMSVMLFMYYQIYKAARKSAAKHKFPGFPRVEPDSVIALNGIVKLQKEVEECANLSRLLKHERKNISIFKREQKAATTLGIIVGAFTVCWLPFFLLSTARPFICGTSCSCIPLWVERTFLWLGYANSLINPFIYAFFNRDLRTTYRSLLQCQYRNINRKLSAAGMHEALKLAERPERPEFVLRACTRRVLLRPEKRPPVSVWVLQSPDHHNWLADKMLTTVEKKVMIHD
How it was run: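 Membranes from HEK-293 cells stably expressing human 5-HT7b receptor, with [3H]-5-CT (93.0 Ci/mmol) as radioligand. Full competition used 7–9 concentrations of test compound, each run in triplicate. Ki was derived from the inhibition.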

[4] = molecular target: T2, 5-hydroxytryptamine receptor 1A (Rattus norvegicus, UniProt P19327); assay: Displacement of [3H]8-OH-DPAT from 5HT1A receptor in rat hippocampal membrane by radioligand binding assay; assay type: cell membranes, Hippocampus
T2 sequence (P19327 whole entry): T1 sequence (whole entry)
How it was run: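 Rat hippocampal membranes were incubated with [3H]-8-OH-DPAT (170 Ci/mmol), with 10 µM 5-HT for non-specific binding. Competition used 7–9 test concentrations, each in triplicate, to give Ki. Values are means of three experiments run in triplicate.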

Compound	inhibition [1]	inhibition [2]	Ki [3]	Ki [4]
Cc1ccc2c(c1)ncc1c(=O)n(CCCN3CCN(c4cccc(Cl)c4)CC3)cnc12	73%	40%		
COc1cccc(N2CCN(CCn3cnc4c(cnc5ccccc54)c3=O)CC2)c1	82%	11%		
O=c1c2cnc3ccccc3c2ncn1CCCCN1CCN(c2ccc(F)cc2)CC1	75%	82%	404 nM	
O=c1c2cnc3ccccc3c2ncn1CCN1CCN(c2ccccc2F)CC1	47%	25%		
COc1ccc(N2CCN(CCCn3cnc4c(cnc5ccccc54)c3=O)CC2)cc1	0%	23%		
O=c1c2cnc3ccccc3c2ncn1CCCN1CCN(c2ccccc2Cl)CC1	87%	41%		93 nM
COc1ccc(N2CCN(CCn3cnc4c(cnc5cc(C)ccc54)c3=O)CC2)cc1	9%	9%		
O=c1c2cnc3ccccc3c2ncn1CCN1CCN(c2ccc(Cl)cc2)CC1	11%	4%		
COc1ccccc1N1CCN(CCn2cnc3c(cnc4cc(C)ccc43)c2=O)CC1	96%	19%		14 nM
Cc1ccc2ncc3c(=O)n(CCCN4CCN(c5ccc(F)cc5)CC4)cnc3c2c1	67%	39%		
COc1ccc(N2CCN(CCCCn3cnc4c(cnc5ccccc54)c3=O)CC2)cc1	11%	48%	> 10000 nM	
O=c1c2cnc3ccccc3c2ncn1CCCN1CCN(c2ccc(Cl)cc2)CC1	42%	67%		
COc1ccccc1N1CCN(CCCCn2cnc3c(cnc4cc(C)ccc43)c2=O)CC1	99%	43%		20 nM
Cc1ccc2c(c1)ncc1c(=O)n(CCCCN3CCN(c4ccc(F)cc4)CC3)cnc12	60%	57%		
Cc1ccccc1N1CCN(CCCn2cnc3c(cnc4ccccc43)c2=O)CC1	81%	32%		
O=c1c2cnc3ccccc3c2ncn1CCN1CCN(c2cccc(C(F)(F)F)c2)CC1	89%	36%		160 nM
Cc1ccccc1N1CCN(CCn2cnc3c(cnc4ccccc43)c2=O)CC1	84%	34%		514 nM
COc1ccc(N2CCN(CCn3cnc4c(cnc5ccc(C)cc54)c3=O)CC2)cc1	5%	4%		
O=c1c2cnc3ccccc3c2ncn1CCN1CCN(c2ccc(F)cc2)CC1	40%	14%		

Compound	inhibition [1]	inhibition [2]	Ki [3]	Ki [4]
O=c1c2cnc3ccccc3c2ncn1CCCCN1CCN(c2cccc(C(F)(F)F)c2)CC1	89%	61%	418 nM	127 nM
COc1ccccc1N1CCN(CCn2cnc3c(cnc4ccccc43)c2=O)CC1	93%	36%		42 nM
COc1ccccc1N1CCN(CCCCn2cnc3c(cnc4ccc(C)cc43)c2=O)CC1	99%	48%		8 nM
O=c1c2cnc3ccccc3c2ncn1CCN1CCN(c2ccccc2Cl)CC1	90%	17%		78 nM
O=c1c2cnc3ccccc3c2ncn1CCCCN1CCN(c2ccccc2F)CC1	96%	79%	739 nM	63 nM
Cc1ccc2ncc3c(=O)n(CCCN4CCN(c5cccc(Cl)c5)CC4)cnc3c2c1	77%	44%		
Cc1ccc2ncc3c(=O)n(CCN4CCN(c5cccc(C(F)(F)F)c5)CC4)cnc3c2c1	82%	8%		
COc1ccccc1N1CCN(CCn2cnc3c(cnc4ccc(C)cc43)c2=O)CC1	88%	11%		82 nM
O=c1c2cnc3ccccc3c2ncn1CCCCN1CCN(c2cccc(Cl)c2)CC1	96%	84%	184 nM	34 nM
O=c1c2cnc3ccccc3c2ncn1CCCN1CCN(c2cccc(C(F)(F)F)c2)CC1	85%	44%		243 nM
O=c1c2cnc3ccccc3c2ncn1CCCCN1CCN(c2ccccc2)CC1	93%	76%	612 nM	28 nM
Cc1ccc2ncc3c(=O)n(CCCCN4CCN(c5ccccc5F)CC4)cnc3c2c1	94%	34%		97 nM
Cc1ccc2c(c1)ncc1c(=O)n(CCN3CCN(c4cccc(C(F)(F)F)c4)CC3)cnc12	88%	8%		241 nM
Cc1ccc2ncc3c(=O)n(CCCCN4CCN(c5cccc(Cl)c5)CC4)cnc3c2c1	91%	57%		67 nM
O=c1c2cnc3ccccc3c2ncn1CCCN1CCN(c2ccccc2)CC1	95%	66%		47 nM
COc1ccc(N2CCN(CCn3cnc4c(cnc5ccccc54)c3=O)CC2)cc1	6%	28%		
COc1ccccc1N1CCN(CCCn2cnc3c(cnc4ccccc43)c2=O)CC1	97%	8%		20 nM
Cc1ccccc1N1CCN(CCCCn2cnc3c(cnc4ccccc43)c2=O)CC1	96%	82%	296 nM	52 nM
O=c1c2cnc3ccccc3c2ncn1CCN1CCN(c2cccc(Cl)c2)CC1	93%	22%		55 nM

Compound	inhibition [1]	inhibition [2]	Ki [3]	Ki [4]
COc1ccccc1N1CCN(CCCCn2cnc3c(cnc4ccccc43)c2=O)CC1	97%	64%	276 nM	6 nM
O=c1c2cnc3ccccc3c2ncn1CCN1CCN(c2ccccc2)CC1	66%	26%		
COc1cccc(N2CCN(CCCCn3cnc4c(cnc5ccccc54)c3=O)CC2)c1	90%	76%	484 nM	31 nM
O=c1c2cnc3ccccc3c2ncn1CCCN1CCN(c2ccc(F)cc2)CC1	85%	73%		129 nM
COc1cccc(N2CCN(CCCn3cnc4c(cnc5ccccc54)c3=O)CC2)c1	89%	26%		120 nM
Cc1ccc2ncc3c(=O)n(CCCCN4CCN(c5ccc(F)cc5)CC4)cnc3c2c1	72%	56%		
COc1ccccc1N1CCN(CCCn2cnc3c(cnc4ccc(C)cc43)c2=O)CC1	93%	5%		26 nM
O=c1c2cnc3ccccc3c2ncn1CCCCN1CCN(c2ccc(Cl)cc2)CC1	54%	79%	328 nM	
COc1ccccc1N1CCN(CCCn2cnc3c(cnc4cc(C)ccc43)c2=O)CC1	92%	18%		31 nM
Cc1ccc2c(c1)ncc1c(=O)n(CCCN3CCN(c4ccc(F)cc4)CC3)cnc12	68%	45%		
O=c1c2cnc3ccccc3c2ncn1CCCN1CCN(c2cccc(Cl)c2)CC1	91%	63%		80 nM
Cc1ccc2c(c1)ncc1c(=O)n(CCCN3CCN(c4ccccc4)CC3)cnc12	86%	44%		125 nM
O=c1c2cnc3ccccc3c2ncn1CCN1CCN(c2ccc(-c3ncccn3)cc2)CC1	10%	29%		
O=c1c2cnc3ccccc3c2ncn1CCCCN1CCN(c2ccccc2Cl)CC1	92%	72%	153 nM	17 nM
Cc1ccc2c(c1)ncc1c(=O)n(CCCCN3CCN(c4cccc(Cl)c4)CC3)cnc12	85%	62%		172 nM
Cc1ccc2c(c1)ncc1c(=O)n(CCCCN3CCN(c4ccccc4F)CC3)cnc12	90%	45%		83 nM
O=c1c2cnc3ccccc3c2ncn1CCCN1CCN(c2ccccc2F)CC1	92%	27%		55 nM
Cc1ccc2ncc3c(=O)n(CCCN4CCN(c5ccccc5)CC4)cnc3c2c1	86%	28%		128 nM
